From ChEMBL document CHEMBL3112571, “Benzimidazole CB2 agonists: design, synthesis and SAR” (Bioorg Med Chem Lett, 2014) come the findings set out here.

Experiment [1] concerns the target T1, Cannabinoid receptor 1 (Homo sapiens, UniProt P21554). As to the kind of experiment: Agonist activity at human CB1 receptor expressed in CHO-K1 cells assessed as forskolin-induced cAMP accumulation after 1 hr. The class given is functional, cell-based. In a few lines: (§1)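 CHO-K1 cells (1000/well) expressing human CB1 or CB2 preincubated with compound 15 min at room temperature, then forskolin at EC70 added for a further 30 min at room temperature. cAMP measured by HTRF (d2-cAMP plus anti-cAMP-cryptate, final 1 h room temperature incubation). Values are the average of N = 1 to 3 results.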
For orientation: cAMP levels reflect the balance of adenylyl cyclase and phosphodiesterase activity.

Experiment [2] has as its target T1, Cannabinoid receptor 1. As to the kind of experiment: Agonist activity at human CB1 receptor expressed in CHO-K1 cells assessed as forskolin-induced cAMP accumulation after 1 hr relative to control. Type of experiment: functional, cell-based. In a few lines: as §1
Experiment [3] deals with T2, Cannabinoid receptor 2 (Homo sapiens, UniProt P34972). Kind of experiment: Agonist activity at human CB2 receptor expressed in CHO-K1 cells assessed as forskolin-induced cAMP accumulation after 1 hr. The class given is functional, cell-based. In short, it runs like this: as §1
T2 sequence (P34972 whole entry): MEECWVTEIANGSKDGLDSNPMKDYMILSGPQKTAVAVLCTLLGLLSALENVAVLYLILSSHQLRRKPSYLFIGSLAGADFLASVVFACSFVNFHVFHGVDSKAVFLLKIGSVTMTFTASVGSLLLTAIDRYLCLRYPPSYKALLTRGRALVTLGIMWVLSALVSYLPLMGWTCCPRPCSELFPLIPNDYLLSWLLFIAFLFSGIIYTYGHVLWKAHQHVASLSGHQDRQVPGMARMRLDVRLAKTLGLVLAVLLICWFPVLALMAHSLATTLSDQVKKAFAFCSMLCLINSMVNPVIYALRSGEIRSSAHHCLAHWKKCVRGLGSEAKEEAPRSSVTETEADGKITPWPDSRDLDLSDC
Experiment [4] deals with T2, Cannabinoid receptor 2. As to the kind of experiment: Agonist activity at human CB2 receptor expressed in CHO-K1 cells assessed as forskolin-induced cAMP accumulation after 1 hr relative to control. Type of experiment: functional, cell-based. In a few lines: as §1
The species entered for the next experiment is Homo sapiens. As to the kind of experiment: Selectivity ratio of EC50 for human CB1 receptor to EC50 for human CB2 receptor.

pEC50, pIC50: −log10 of the molar value. Some results are limits rather than exact numbers.

T1 sequence (P21554 whole entry): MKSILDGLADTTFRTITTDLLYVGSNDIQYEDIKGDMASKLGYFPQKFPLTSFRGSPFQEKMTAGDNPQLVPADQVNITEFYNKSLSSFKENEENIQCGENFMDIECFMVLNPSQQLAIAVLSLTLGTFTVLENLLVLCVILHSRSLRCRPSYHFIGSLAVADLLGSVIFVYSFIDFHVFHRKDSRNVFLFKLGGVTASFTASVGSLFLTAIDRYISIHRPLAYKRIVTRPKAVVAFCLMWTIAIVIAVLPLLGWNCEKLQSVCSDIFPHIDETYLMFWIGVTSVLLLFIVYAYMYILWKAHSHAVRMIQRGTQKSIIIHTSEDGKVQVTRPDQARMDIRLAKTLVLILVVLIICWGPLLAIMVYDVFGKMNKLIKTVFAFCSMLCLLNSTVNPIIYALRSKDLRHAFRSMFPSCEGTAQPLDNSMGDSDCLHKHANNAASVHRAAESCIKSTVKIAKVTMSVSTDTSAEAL

As usually defined, the pEC50 is −log10 of the EC50, conventionally taken in molar units. A word on the Emax: it is the maximal effect, on the per cent scale that the assay sets. As to `CCn1c(C(=O)NCc2ccccc2Cl)nc2c(-c3ccccc3)cccc21`, the negative logarithm of the EC50 (pEC50) on Cannabinoid receptor 1 [1] was 6.04; at Cannabinoid receptor 2 [3], 8.00. Moreover, the Emax on Cannabinoid receptor 1 [2] was 87%; at Cannabinoid receptor 2 [4], 101%. Besides, the Ratio EC50 in the experiment filed under Homo sapiens turned out to be 92.

`O=C(NCc1cccc(C(F)(F)F)c1)c1nc2c(-c3ccccc3)cccc2[nH]1`: the figures for the pEC50 at Cannabinoid receptor 1 [1] and at Cannabinoid receptor 2 [3] were < 4.77 and 6.59, respectively. Moreover, the maximal response (Emax) on Cannabinoid receptor 2 [4] came out at 69%.

As for `O=C(NCC(O)CO)c1nc2c(-c3ccccc3)cccc2[nH]1` (stereo not given), the pEC50 at Cannabinoid receptor 1 [1] was < 4.77; on Cannabinoid receptor 2 [3] it was 8.20. For the same compound, the Emax on Cannabinoid receptor 2 [4] was determined as 75%.

In the case of `O=C(NCc1cccc(Cl)c1)c1nc2c(-c3ccccc3)cccc2[nH]1`, the pEC50 on Cannabinoid receptor 1 [1] was < 4.77; on Cannabinoid receptor 2 [3], 6.78. Moreover, on Cannabinoid receptor 2 [4], the Emax worked out at 67%.

Broadly, the pIC50 is −log10 of the IC50, conventionally taken in molar units. As for `O=C(NC12CC3CC(CC(C3)C1)C2)c1nc(C(O)c2cccnc2)c2ccccn12` (racemic), the figures for the pIC50 on Cannabinoid receptor 1 [1] and on Cannabinoid receptor 2 [3] were 5.41 and 8.35, respectively. The values for the Activity on Cannabinoid receptor 1 [2] and on Cannabinoid receptor 2 [4] were 82% and 88%, respectively.

As for `O=C(NCC1(CO)CCCCC1)c1nc2c(-c3ccccc3)cccc2[nH]1`, the negative-log EC50 (pEC50) was < 4.77 on Cannabinoid receptor 1 [1] and 7.37 at Cannabinoid receptor 2 [3]. The maximal effect (Emax) on Cannabinoid receptor 2 [4] was determined as 92%.

Take `CCn1c(C(=O)NCc2ccc(C#N)cc2)nc2c(-c3ccccc3)cccc21`: the pEC50 was < 4.77 on Cannabinoid receptor 1 [1] and 7.08 at Cannabinoid receptor 2 [3]. For the same compound, the Emax on Cannabinoid receptor 2 [4] came out at 99%.

Regarding `O=C(NCc1ncccc1F)c1nc2c(-c3ccccc3)cccc2[nH]1`, the negative logarithm of the EC50 (pEC50) at Cannabinoid receptor 1 [1] is < 4.77; on Cannabinoid receptor 2 [3] it was 5.84. Further, the Emax on Cannabinoid receptor 2 [4] came out at 39%.

In the case of `CCn1c(C(=O)NCc2cccc(Cl)c2)nc2c(-c3ccccc3)cccc21`, the pEC50 at Cannabinoid receptor 1 [1] is < 4.77; on Cannabinoid receptor 2 [3] it was 7.40. Besides, the maximum response (Emax) on Cannabinoid receptor 2 [4] was found to be 87%. In addition, the Ratio EC50 in the experiment filed under Homo sapiens was > 425.

As to `O=C(NC12CC3CC(CC(C3)C1)C2)c1nc2c(-c3ccccc3)cccc2[nH]1`, the pEC50 was 6.91 on Cannabinoid receptor 1 [1] and 8.72 at Cannabinoid receptor 2 [3]. Also, the Emax was 100% on Cannabinoid receptor 1 [2] and 99% on Cannabinoid receptor 2 [4]. The Ratio EC50 in the experiment filed under Homo sapiens turned out to be 65.

As for `CC(C)(C)CNC(=O)c1nc2c(-c3ccccc3)cccc2n1CC(F)(F)F`, the negative-log EC50 (pEC50) at Cannabinoid receptor 1 [1] and on Cannabinoid receptor 2 [3] was < 4.77 in each case.

For the compound `CCn1c(C(=O)NCC(C)(C)C)nc2c(-c3ccccc3)cccc21`, the figures for the negative-log EC50 (pEC50) at Cannabinoid receptor 1 [1] and at Cannabinoid receptor 2 [3] were 6.04 and 6.31, respectively. The maximum response (Emax) on Cannabinoid receptor 1 [2] came out at 87%; at Cannabinoid receptor 2 [4], 67%.

As for `O=C(NCC1(CO)CCCC1)c1nc2c(-c3ccccc3)cccc2[nH]1`, the negative logarithm of the EC50 (pEC50) is < 4.77 on Cannabinoid receptor 1 [1] and 7.61 at Cannabinoid receptor 2 [3]. Also, the maximal effect (Emax) on Cannabinoid receptor 2 [4] is 93%.

Turning to `O=C(NCc1ccccc1Cl)c1nc2c(-c3ccccc3)cccc2[nH]1`, the pEC50 was < 4.77 on Cannabinoid receptor 1 [1] and 6.35 at Cannabinoid receptor 2 [3]. On Cannabinoid receptor 2 [4], the Emax was 64%.

For `O=C(NCC1(CO)CCCCC1)c1nc2c(-c3ccccc3)cccc2n1CC(F)(F)F`, the results for the negative-log EC50 (pEC50) at Cannabinoid receptor 1 [1] and on Cannabinoid receptor 2 [3] were < 4.77 and 5.70, respectively. Besides, the maximal response (Emax) at Cannabinoid receptor 2 [4] turned out to be 45%.

For the compound `O=C(NCC1(CO)CCCC1)c1nc2c(-c3ccccc3)cccc2n1CC(F)(F)F`, the pEC50 at Cannabinoid receptor 1 [1] and at Cannabinoid receptor 2 [3] was < 4.77 throughout.

As for `CCn1c(C(=O)NCc2cncnc2)nc2c(-c3ccccc3)cccc21`, the pEC50 on Cannabinoid receptor 1 [1] is < 4.77; on Cannabinoid receptor 2 [3], 5.96. In addition, the maximal effect (Emax) at Cannabinoid receptor 2 [4] stood at 89%.

Take `CCn1c(C(=O)NCc2ccccc2F)nc2c(-c3ccccc3)cccc21`: the pEC50 is < 4.77 on Cannabinoid receptor 1 [1] and 7.35 at Cannabinoid receptor 2 [3]. In addition, the Emax on Cannabinoid receptor 2 [4] came out at 98%.

As to `O=C(NCc1ccccc1F)c1nc2c(-c3ccccc3)cccc2[nH]1`, the negative logarithm of the EC50 (pEC50) at Cannabinoid receptor 1 [1] is < 4.77; at Cannabinoid receptor 2 [3], 6.59. On Cannabinoid receptor 2 [4], the Emax turned out to be 49%.

For `CC(C)(C)CNC(=O)c1nc2c(-c3ccccc3)cccc2[nH]1`, the negative-log EC50 (pEC50) was < 4.77 at Cannabinoid receptor 1 [1] and 7.83 at Cannabinoid receptor 2 [3]. Further, the Emax on Cannabinoid receptor 2 [4] was 95%. Also, the Ratio EC50 in the experiment filed under Homo sapiens is > 1160.

Take `CCn1c(C(=O)NCC2(CO)CCCC2)nc2c(-c3ccccc3)cccc21`: the pEC50 was < 4.77 at Cannabinoid receptor 1 [1] and 5.90 on Cannabinoid receptor 2 [3]. Further, at Cannabinoid receptor 2 [4], the Emax amounted to 68%.

On to `O=C(NC1(CO)CCCCC1)c1nc2c(-c3ccccc3)cccc2[nH]1`, for which the values for the negative-log EC50 (pEC50) at Cannabinoid receptor 1 [1] and at Cannabinoid receptor 2 [3] were < 4.77 and 6.63, respectively. For the same compound, the maximum response (Emax) at Cannabinoid receptor 2 [4] was 82%.

Turning to `O=C(NCc1ccccc1)c1nc2c(-c3ccccc3)cccc2[nH]1`, the pEC50 at Cannabinoid receptor 1 [1] is < 4.77; on Cannabinoid receptor 2 [3], 6.00. In addition, the Emax at Cannabinoid receptor 2 [4] came to 64%.
